In ChEMBL document CHEMBL3992529, “Total Syntheses and Biological Activities of Vinylamycin Analogues” (J Med Chem, 2017):
Active and inactive are the calls of the source. The rule behind the calls is not given here.

Key:
[1] = Stability of the compound at -20 degreeC incubated for one month; format: physicochemical; conditions: 730.5 h
K562 [2] = assay: Cytotoxicity against human K562 cells measured after 72 hrs by MTT assay; format: functional, cell-based; conditions: K562, 72 h
MCF7 [3] = assay: Cytotoxicity against human MCF7 cells incubated for 72 hrs under normoxic condition by MTT assay; format: functional, cell-based; conditions: MCF7, 72 h
Outline: (§1)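 MCF-7 cells seeded at 2 × 10^4 cells/100 µL in duplicate and preincubated 24 h. Serial dilutions added, then 72 h at 20% O2 (normoxia) or 1% O2 (hypoxia, modular chamber). Viability by MTT under normoxia. Values are mean ± SD of three independent experiments.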

MCF7 [4] = assay: Selectivity index, ratio of IC50 for human MCF7 cells under hypoxic condition to IC50 for human MCF7 cells under normoxic condition; format: functional
Outline: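 Index computed as IC50(hypoxia)/IC50(normoxia) in MCF-7 cells, each from a 72 h MTT assay at 1% or 20% O2.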

MCF7 [5] = assay: Cytotoxicity against human MCF7 cells incubated for 72 hrs under hypoxic condition by MTT assay; format: functional, cell-based; conditions: MCF7, 72 h; outline: as §1
K562 [6] = assay: Potency index, ratio of vinylamycin IC50 to compound IC50 for human K562 cells; format: functional
K562 [7] = assay: Induction of apoptosis in human K562 cells at 5 to 15 uM measured after 24 to 48 hrs by Annexin V-FITC/propidium iodide staining based flow cytometry; format: functional, cell-based
Outline: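 K562 cells seeded at 1 × 10^5 per well and treated 24 h and 48 h. Cells washed in PBS, resuspended in binding buffer, stained in the dark with annexin V-FITC and PI for 15 min, then analysed by flow cytometry within 1 h. Values are mean ± SD of three independent experiments.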

Staphylococcus aureus = assay: Antibacterial activity against Staphylococcus aureus measured after 24 hrs by turbidimetric based microdilution method; format: functional
Outline: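 S. aureus grown 18 h at 37 °C in MH broth, diluted 50-fold and regrown to OD600 0.8–1.0, then diluted ten-fold serially to about 1 × 10^4 CFU/mL. Compounds two-fold serially diluted, 64 to 0.0625 µg/mL. MIC read by visual turbidity after 24 h at 37 °C.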

Row | Compound | Stability [1] | MIC (Staphylococcus aureus) [µg/mL] | IC50 (K562 [2]) [µM] | IC50 (MCF7 [3]) [µM] | Ratio IC50 (MCF7 [4]) | IC50 (MCF7 [5]) [µM] | Ratio IC50 (K562 [6]) | Activity (K562 [7])
1 | CCCCCC[C@@H](C)[C@@H]1OC(=O)[C@H](C(C)C)NC(=O)[C@@H](C)NC(=O)/C=C/[C@H](CO)NC(=O)[C@H]1CCOCc1ccccc1 | Stable |  | 33.6 |  |  |  |  | 
2 | C=C1/C=C/C(=O)N(C)CC(=O)N[C@@H]([C@H](O)C(N)=O)C(=O)O[C@@H]([C@H](C)CCCCCCCCCCCC(C)C)[C@H](C)C(=O)N1 |  |  |  | 0.3 | 0.27 | 0.08 |  | 
3 | C#CCCCCCCCCC(=O)OCC[C@@H]1C(=O)N[C@@H](CO)/C=C/C(=O)N[C@H](C)C(=O)N[C@@H](C(C)C)C(=O)O[C@H]1[C@H](C)CCCCCC | Stable |  | 17.9 |  |  |  |  | 
4 | C=C1/C=C/C(=O)N[C@H](C)C(=O)N[C@@H](C(C)C)C(=O)O[C@@H]([C@H](C)CCCCCC)[C@H](CCOC(=O)C23CC4CC(CC(C4)C2)C3)C(=O)N1 | Stable |  | 7.72 |  |  |  |  | 
5 | Nc1ccn([C@@H]2O[C@H](CO)[C@@H](O)C2(F)F)c(=O)n1 [GEMCITABINE] |  |  |  | 0.57 | 15.6 | 8.9 |  | 
6 | C=C1/C=C/C(=O)N[C@@H](C)C(=O)N[C@H](C(C)C)C(=O)O[C@H]([C@H](C)CCCCCC)[C@@H](CCO[Si](c2ccccc2)(c2ccccc2)C(C)(C)C)C(=O)N1 | Stable |  | 1.78 | 2.98 | 0.9 | 2.69 | 3 | 
7 | C=C1/C=C/C(=O)N[C@@H](C)C(=O)N[C@H](C(C)C)C(=O)O[C@H]([C@@H](C)CCC)[C@@H](CCO)C(=O)N1 |  |  | > 50 | > 20 |  | > 20 |  | 
8 | C=C1/C=C/C(=O)N[C@H](C)C(=O)N[C@@H](C(C)C)C(=O)O[C@@H]([C@H](C)CCCCCC)[C@H](CCOC(=O)OC(C)(C)C)C(=O)N1 | Stable |  | 5.43 |  |  |  |  | 
9 | C=C1/C=C/C(=O)N[C@H](C)C(=O)N[C@@H](C(C)C)C(=O)O[C@@H]([C@H](C)CCCCCC)[C@H](CCOC(=O)CC(c2ccccc2)(c2ccccc2)c2ccccc2)C(=O)N1 | Stable |  | 3.79 |  |  |  |  | 

Further lines, with some results ahead:

Row | Stability [1] | MIC (Staphylococcus aureus) [µg/mL] | Compound | IC50 (K562 [2]) [µM] | IC50 (MCF7 [3]) [µM] | Ratio IC50 (MCF7 [4]) | IC50 (MCF7 [5]) [µM] | Ratio IC50 (K562 [6]) | Activity (K562 [7])
10 | Stable |  | C=C1/C=C/C(=O)N[C@H](C)C(=O)N[C@@H](C(C)C)C(=O)O[C@@H]([C@H](C)CCCCCC)[C@H](CCOCc2ccc(OC)cc2)C(=O)N1 | 2.49 |  |  |  |  | 
11 | Stable |  | C=C1/C=C/C(=O)N[C@H](C)C(=O)N[C@@H](C(C)C)C(=O)O[C@@H]([C@H](C)CCCCCC)[C@H](CCOC(=O)[C@H](Cc2ccccc2)NC(=O)OC(C)(C)C)C(=O)N1 | 5.95 |  |  |  |  | 
12 | Stable |  | C=C1/C=C/C(=O)N[C@@H](C)C(=O)N[C@H](C(C)C)C(=O)OC([C@@H](C)CCC)[C@@H](CCOCc2ccc(OC)cc2)C(=O)N1 (single isomer, unassigned) | 13.7 |  |  |  |  | 
13 | Stable |  | C=C1/C=C/C(=O)N[C@@H](C)C(=O)N[C@H](C(C)C)C(=O)O[C@@H]([C@H](C)CCCCCC)[C@H](CCO[Si](c2ccccc2)(c2ccccc2)C(C)(C)C)C(=O)N1 | 0.88 | 3.75 | 0.78 | 2.93 |  | 
14 | Stable | > 64 | C#CCCCCCCCCC(=O)OCC[C@@H]1C(=O)NC(=C)/C=C/C(=O)N[C@H](C)C(=O)N[C@@H](C(C)C)C(=O)O[C@H]1[C@H](C)CCCCCC | 4.41 |  |  |  |  | Active
